# Reference: ChEMBL document CHEMBL3352721, “Identification, optimization, and pharmacology of acylurea GHS-R1a inverse agonists” (J Med Chem, 2014)
# Target: Growth hormone secretagogue receptor type 1 (Homo sapiens, UniProt Q92847)
# Test: Displacement of [125I]human ghrelin from human GHS-R1a expressed in HEK cell membranes after 60 mins by gamma counting method
# Design: species or system HEK293
# Conditions: not given
# Chain of Growth hormone secretagogue receptor type 1 (Q92847 whole entry): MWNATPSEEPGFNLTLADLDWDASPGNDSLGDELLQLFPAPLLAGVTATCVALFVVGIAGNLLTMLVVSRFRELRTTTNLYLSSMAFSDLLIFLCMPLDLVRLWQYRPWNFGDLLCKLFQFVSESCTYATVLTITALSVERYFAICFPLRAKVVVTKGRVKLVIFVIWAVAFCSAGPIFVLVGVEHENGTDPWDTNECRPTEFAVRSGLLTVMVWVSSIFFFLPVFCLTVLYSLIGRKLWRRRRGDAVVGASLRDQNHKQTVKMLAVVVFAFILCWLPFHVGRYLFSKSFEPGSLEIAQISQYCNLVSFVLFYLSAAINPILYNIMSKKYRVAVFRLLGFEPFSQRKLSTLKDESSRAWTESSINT
row,Compound,IC50 [nM]
1,CN1CCC(S(=O)(=O)c2ccc3nc(NC(=O)NC(=O)c4cc(N5CCCC5)ccc4Cl)sc3c2)CC1,0.92
2,CN1CCN(CCCS(=O)(=O)c2ccc3nc(NC(=O)NC(=O)c4cc(-c5ccccn5)ccc4Cl)sc3c2)CC1,0.69
3,CN1CCN(CCCS(=O)(=O)c2ccc3nc(NC(=O)NC(=O)c4cc(-n5cccn5)ccc4Cl)sc3c2)CC1,0.67
4,COc1ccc2nc(NC(=O)NC(=O)c3c(Cl)cccc3Cl)sc2c1,210
5,COCCNCCCS(=O)(=O)c1ccc2nc(NC(=O)NC(=O)c3ccccc3Cl)sc2c1,8.6

# Continued, values first:
row,IC50 [nM],Compound
1,1.3,Cc1cc(C)n(-c2ccc(Cl)c(C(=O)NC(=O)Nc3nc4ccc(S(=O)(=O)CCCN5CCN(C)CC5)cc4s3)c2)n1
2,0.53,Cc1ccn(-c2ccc(Cl)c(C(=O)NC(=O)Nc3nc4ccc(S(=O)(=O)CCCN5CCN(C)CC5)cc4s3)c2)n1
3,0.57,CN1CCN(CCCS(=O)(=O)c2ccc3nc(NC(=O)NC(=O)c4cc5c(ccn5C)cc4Cl)sc3c2)CC1
4,0.24,CN1CCN(CCCS(=O)(=O)c2ccc3nc(NC(=O)NC(=O)c4cc(N5CCCC5)c(C#N)cc4Cl)sc3c2)CC1

# System: not listed separately
# Test: Ratio of drug level in homogenized brain to plasma in Han-Wistar rat measured 1 hr after iv bolus then iv infusion by LC-MS/MS method
# Format: ADME, organism-based
# Conditions: read-out: BPR
# How it was run: (§1)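 Brain:plasma ratio in homogenized brain 1 h after IV bolus followed by IV infusion. The free ratio used free fractions measured in plasma and brain (brain slice method or brain homogenate).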
row,Compound,Kp at 1 h
1,CN1CCN(CCCS(=O)(=O)c2ccc3nc(NC(=O)NC(=O)c4cc5c(ccn5C)cc4Cl)sc3c2)CC1,0.049
2,CN1CCN(CCCS(=O)(=O)c2ccc3nc(NC(=O)NC(=O)c4cc(-n5cccn5)ccc4Cl)sc3c2)CC1,< 0.03

# System: MDR1
# Test: Apparent permeability in MDCK cells expressing MDR1 at 10 uM assessed as apical to basolateral side transport
# Format: ADME, cell-based, Canis lupus familiaris
# Conditions: dog
# How it was run: (§2)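 MDCK-MDR1 monolayers incubated with compound at 10 µM; permeability measured in both A→B and B→A directions, giving Papp A-B (x10^6 cm/s) and the efflux ratio.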
row,Compound,Papp A→B at 10 µM [×10⁻⁶ cm/s]
1,CN(C)CCCS(=O)(=O)c1ccc2nc(NC(=O)NC(=O)c3ccccc3Cl)sc2c1,13
2,CN1CCC(S(=O)(=O)c2ccc3nc(NC(=O)NC(=O)c4cc(N5CCCC5)ccc4Cl)sc3c2)CC1,11
3,CN1CCN(CCCS(=O)(=O)c2ccc3nc(NC(=O)NC(=O)c4cc(-c5ccccn5)ccc4Cl)sc3c2)CC1,0.52
4,CN1CCN(CCCS(=O)(=O)c2ccc3nc(NC(=O)NC(=O)c4cc(-n5cccn5)ccc4Cl)sc3c2)CC1,2.9
5,CN1CCN(CCCS(=O)(=O)c2ccc3nc(NC(=O)NC(=O)c4cccc(-n5cccn5)c4Cl)sc3c2)CC1,0.91

# Other lines, results leading:
row,Papp A→B at 10 µM [×10⁻⁶ cm/s],Compound
1,0.86,COc1cc(Cl)c(C(=O)NC(=O)Nc2nc3ccc(S(=O)(=O)CCCN4CCN(C)CC4)cc3s2)cc1-n1cccn1
2,0.4,CN1CCN(CCCS(=O)(=O)c2ccc3nc(NC(=O)NC(=O)c4cc(-n5cccn5)c(Cl)cc4Cl)sc3c2)CC1
3,0.44,Cc1cc(C)n(-c2ccc(Cl)c(C(=O)NC(=O)Nc3nc4ccc(S(=O)(=O)CCCN5CCN(C)CC5)cc4s3)c2)n1
4,0.68,Cc1ccn(-c2ccc(Cl)c(C(=O)NC(=O)Nc3nc4ccc(S(=O)(=O)CCCN5CCN(C)CC5)cc4s3)c2)n1
5,3.9,CN1CCN(CCCS(=O)(=O)c2ccc3nc(NC(=O)NC(=O)c4cc5c(ccn5C)cc4Cl)sc3c2)CC1

# System: not listed separately
# Test: Lipophilicity, logD of the compound
# Format: physicochemical
# Conditions: octanol/water
row,Compound,logD
1,O=C(NC(=O)c1ccccc1Cl)Nc1nc2ccc(S(=O)(=O)CCN3CCCC3)cc2s1,2.7
2,CS(=O)(=O)c1ccc2nc(NC(=O)NC(=O)c3cc(-n4cccc4)ccc3Cl)sc2c1,2.8
3,CN1CCN(CCS(=O)(=O)c2ccc3nc(NC(=O)NC(=O)c4ccccc4Cl)sc3c2)CC1,1.5
4,CN(C)CCCS(=O)(=O)c1ccc2nc(NC(=O)NC(=O)c3ccccc3Cl)sc2c1,1.7
5,CN1CCC(S(=O)(=O)c2ccc3nc(NC(=O)NC(=O)c4cc(N5CCCC5)ccc4Cl)sc3c2)CC1,3.1
6,CC(C)NCCS(=O)(=O)c1ccc2nc(NC(=O)NC(=O)c3ccccc3Cl)sc2c1,2.3
7,CN1CCN(CCCS(=O)(=O)c2ccc3nc(NC(=O)NC(=O)c4cc(-c5ccccn5)ccc4Cl)sc3c2)CC1,2.5
8,CN1CCN(CCCS(=O)(=O)c2ccc3nc(NC(=O)NC(=O)c4cc(-n5cccn5)ccc4Cl)sc3c2)CC1,2
9,CN1CCN(CCCS(=O)(=O)c2ccc3nc(NC(=O)NC(=O)c4cccc(-n5cccn5)c4Cl)sc3c2)CC1,1.6
10,COc1ccc2nc(NC(=O)NC(=O)c3c(Cl)cccc3Cl)sc2c1,> 3.9
11,COCCNCCCS(=O)(=O)c1ccc2nc(NC(=O)NC(=O)c3ccccc3Cl)sc2c1,1.3

# Second part, the compound after the results:
row,logD,Compound
1,2.2,COc1cc(Cl)c(C(=O)NC(=O)Nc2nc3ccc(S(=O)(=O)CCCN4CCN(C)CC4)cc3s2)cc1-n1cccn1
2,2.3,CN1CCN(CCCS(=O)(=O)c2ccc3nc(NC(=O)NC(=O)c4cc(-n5cccn5)c(Cl)cc4Cl)sc3c2)CC1
3,2.5,Cc1cc(C)n(-c2ccc(Cl)c(C(=O)NC(=O)Nc3nc4ccc(S(=O)(=O)CCCN5CCN(C)CC5)cc4s3)c2)n1
4,2.6,Cc1ccn(-c2ccc(Cl)c(C(=O)NC(=O)Nc3nc4ccc(S(=O)(=O)CCCN5CCN(C)CC5)cc4s3)c2)n1
5,2.8,CN1CCN(CCCS(=O)(=O)c2ccc3nc(NC(=O)NC(=O)c4cc5c(ccn5C)cc4Cl)sc3c2)CC1
6,2.8,CN1CCN(CCCS(=O)(=O)c2ccc3nc(NC(=O)NC(=O)c4cc(N5CCCC5)c(C#N)cc4Cl)sc3c2)CC1

# System: not listed separately
# Test: Ratio of free drug level in homogenized brain to plasma in Han-Wistar rat measured 1 hr after iv bolus then iv infusion by LC-MS/MS method
# Format: ADME, organism-based
# Conditions: read-out: BPR
# How it was run: as §1
row,Compound,Kp uu at 1 h
1,CN1CCN(CCCS(=O)(=O)c2ccc3nc(NC(=O)NC(=O)c4cc5c(ccn5C)cc4Cl)sc3c2)CC1,0.04

# System: not listed separately
# Test: Cmax in CD1 mouse at 2 mg/kg, po by LC-MS/MS method
# Format: ADME, organism-based
# Design: dose 2 mg/kg, route oral
# Conditions: in vivo
# How it was run: (§3)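 Oral gavage in male HW rats, beagle dogs or CD-1 mice, vehicle Pluronic F127 in water. EDTA plasma was collected over 24 h and quantified by LC/MS/MS after acetonitrile precipitation. Cmax and bioavailability were obtained by non-compartmental analysis against IV data.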
row,Compound,Cmax [nM]
1,CN1CCC(S(=O)(=O)c2ccc3nc(NC(=O)NC(=O)c4cc(N5CCCC5)ccc4Cl)sc3c2)CC1,5800

# System: not listed separately
# Test: Aqueous solubility at pH 7.4 under thermodynamic conditions
# Format: physicochemical
# Conditions: buffer, read-out: Therm_solubility
# How it was run: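 Thermodynamic solubility measured from solid samples in aqueous medium at pH 7.4.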
row,Compound,solubility thermodynamic [µM]
1,O=C(NC(=O)c1ccccc1Cl)Nc1nc2ccc(S(=O)(=O)CCN3CCCC3)cc2s1,64
2,CN1CCN(CCS(=O)(=O)c2ccc3nc(NC(=O)NC(=O)c4ccccc4Cl)sc3c2)CC1,240
3,CN(C)CCCS(=O)(=O)c1ccc2nc(NC(=O)NC(=O)c3ccccc3Cl)sc2c1,240
4,CC(C)NCCS(=O)(=O)c1ccc2nc(NC(=O)NC(=O)c3ccccc3Cl)sc2c1,71
5,COc1ccc2nc(NC(=O)NC(=O)c3c(Cl)cccc3Cl)sc2c1,< 0.71
6,COCCNCCCS(=O)(=O)c1ccc2nc(NC(=O)NC(=O)c3ccccc3Cl)sc2c1,87

# System: MDR1
# Test: Efflux ratio in MDCK cells expressing MDR1 at 10 uM
# Format: ADME, cell-based, Canis lupus familiaris
# Conditions: dog
# How it was run: as §2
row,Compound,efflux ratio at 10 µM
1,CN(C)CCCS(=O)(=O)c1ccc2nc(NC(=O)NC(=O)c3ccccc3Cl)sc2c1,1.4
2,CN1CCC(S(=O)(=O)c2ccc3nc(NC(=O)NC(=O)c4cc(N5CCCC5)ccc4Cl)sc3c2)CC1,0.05
3,CN1CCN(CCCS(=O)(=O)c2ccc3nc(NC(=O)NC(=O)c4cc(-c5ccccn5)ccc4Cl)sc3c2)CC1,19
4,CN1CCN(CCCS(=O)(=O)c2ccc3nc(NC(=O)NC(=O)c4cc(-n5cccn5)ccc4Cl)sc3c2)CC1,7.6
5,CN1CCN(CCCS(=O)(=O)c2ccc3nc(NC(=O)NC(=O)c4cccc(-n5cccn5)c4Cl)sc3c2)CC1,25

# Continued, values first:
row,efflux ratio at 10 µM,Compound
1,46,COc1cc(Cl)c(C(=O)NC(=O)Nc2nc3ccc(S(=O)(=O)CCCN4CCN(C)CC4)cc3s2)cc1-n1cccn1
2,55,CN1CCN(CCCS(=O)(=O)c2ccc3nc(NC(=O)NC(=O)c4cc(-n5cccn5)c(Cl)cc4Cl)sc3c2)CC1
3,76,Cc1cc(C)n(-c2ccc(Cl)c(C(=O)NC(=O)Nc3nc4ccc(S(=O)(=O)CCCN5CCN(C)CC5)cc4s3)c2)n1
4,14,Cc1ccn(-c2ccc(Cl)c(C(=O)NC(=O)Nc3nc4ccc(S(=O)(=O)CCCN5CCN(C)CC5)cc4s3)c2)n1
5,0.71,CN1CCN(CCCS(=O)(=O)c2ccc3nc(NC(=O)NC(=O)c4cc5c(ccn5C)cc4Cl)sc3c2)CC1

# System: not listed separately
# Test: Cmax in Han-Wistar rat at 2 mg/kg, po by LC-MS/MS method
# Format: ADME, organism-based
# Design: dose 2 mg/kg, route oral
# Conditions: in vivo
# How it was run: as §3
row,Compound,Cmax [nM]
1,CN1CCN(CCCS(=O)(=O)c2ccc3nc(NC(=O)NC(=O)c4cc(-c5ccccn5)ccc4Cl)sc3c2)CC1,1000
2,CN1CCN(CCCS(=O)(=O)c2ccc3nc(NC(=O)NC(=O)c4cc(-n5cccn5)ccc4Cl)sc3c2)CC1,1200
3,CN1CCN(CCCS(=O)(=O)c2ccc3nc(NC(=O)NC(=O)c4cccc(-n5cccn5)c4Cl)sc3c2)CC1,12

# Now from value to compound:
row,Cmax [nM],Compound
1,30,CN1CCN(CCCS(=O)(=O)c2ccc3nc(NC(=O)NC(=O)c4cc(-n5cccn5)c(Cl)cc4Cl)sc3c2)CC1
2,78,Cc1cc(C)n(-c2ccc(Cl)c(C(=O)NC(=O)Nc3nc4ccc(S(=O)(=O)CCCN5CCN(C)CC5)cc4s3)c2)n1
3,410,Cc1ccn(-c2ccc(Cl)c(C(=O)NC(=O)Nc3nc4ccc(S(=O)(=O)CCCN5CCN(C)CC5)cc4s3)c2)n1
4,300,CN1CCN(CCCS(=O)(=O)c2ccc3nc(NC(=O)NC(=O)c4cc5c(ccn5C)cc4Cl)sc3c2)CC1
